Measurements taken from ChEMBL document CHEMBL5058577, “EUbOPEN Chemogenomics Library 2 (Multiplex)” (2022).

System: HEK-293T
Assay: Multiplex assay against HEK293T
Assay type: toxicity, cell-based
Conditions: human
How it was run: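 At seeding, live cells were stained with Hoechst33342, BioTracker Green Microtubule Cytoskeleton Dye, MitoTracker Red and Annexin V Alexa Fluor 680. After compound addition they were imaged on a CQ1 microscope at 37°C and 5% CO2, and CellPathfinder machine-learning gating sorted them into Hoechst high-intensity objects or normal cells, with normal cells further split into healthy, pyknosed or fragmented nuclei and pyknosed cells into mitotic or apoptotic. Tubulin, mitochondrial-mass and membrane-permeability phenotypes are given as per cents of cells with healthy nuclei.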

[1] = 12 h, 1 µM, compound concentration 1 uM, replicate 1
[2] = 12 h, 1 µM, compound concentration 1 uM, replicate 2
[3] = 12 h, 10 µM, compound concentration 10 uM, replicate 1
[4] = 12 h, 10 µM, compound concentration 10 uM, replicate 2
[5] = 24 h, 1 µM, compound concentration 1 uM, replicate 1
[6] = 24 h, 1 µM, compound concentration 1 uM, replicate 2
[7] = 24 h, 10 µM, compound concentration 10 uM, replicate 1
[8] = 24 h, 10 µM, compound concentration 10 uM, replicate 2
[9] = 48 h, 1 µM, compound concentration 1 uM, replicate 1
[10] = 48 h, 1 µM, compound concentration 1 uM, replicate 2
[11] = 48 h, 10 µM, compound concentration 10 uM, replicate 1
[12] = 48 h, 10 µM, compound concentration 10 uM, replicate 2

SMILES: CC(C)(C)c1cc(NC(=O)Nc2ccc(-c3cn4c(n3)sc3cc(OCCN5CCOCC5)ccc34)cc2)no1 [QUIZARTINIB]
- Population Apoptotic (%) [1]: 27%
- Population Fragmented Nuclei (%) [1]: 5%
- Population Healthy Nuclei (%) [1]: 83%
- Population Hoechst High Intensity Objects (%) [1]: 10%
- Population Membrane Permeable-Phenotype (%) [1]: 0%
- Population Mitochondria Different-Phenotype (%) [1]: 40%
- Population Mitotic Cells (%) [1]: 72%
- Population Normal (%) [1]: 89%
- Population Pyknosed Nuclei (%) [1]: 11%
- Population Tubulin-Different-Phenotype (%) [1]: 35%
- Total Cell Count [1]: 377
- Population Apoptotic (%) [2]: 34%
- Population Healthy Nuclei (%) [2]: 80%
- Population Hoechst High Intensity Objects (%) [2]: 6%
- Population Mitochondria Different-Phenotype (%) [2]: 58%
- Population Mitotic Cells (%) [2]: 65%
- Population Normal (%) [2]: 93%
- Population Pyknosed Nuclei (%) [2]: 14%
- Population Tubulin-Different-Phenotype (%) [2]: 26%
- Total Cell Count [2]: 345
- Population Apoptotic (%) [3]: 53%
- Population Fragmented Nuclei (%) [3]: 7%
- Population Healthy Nuclei (%) [3]: 71%
- Population Hoechst High Intensity Objects (%) [3]: 23%
- Population Membrane Permeable-Phenotype (%) [3]: 0%
- Population Mitochondria Different-Phenotype (%) [3]: 78%
- Population Mitotic Cells (%) [3]: 46%
- Population Normal (%) [3]: 76%
- Population Pyknosed Nuclei (%) [3]: 21%
- Population Tubulin-Different-Phenotype (%) [3]: 68%
- Total Cell Count [3]: 324
- Population Apoptotic (%) [4]: 73%
- Population Hoechst High Intensity Objects (%) [4]: 12%
- Population Mitochondria Different-Phenotype (%) [4]: 81%
- Population Mitotic Cells (%) [4]: 26%
- Population Normal (%) [4]: 87%
- Population Tubulin-Different-Phenotype (%) [4]: 63%
- Total Cell Count [4]: 293
- Population Apoptotic (%) [5]: 41%
- Population Fragmented Nuclei (%) [5]: 7%
- Population Healthy Nuclei (%) [5]: 84%
- Population Hoechst High Intensity Objects (%) [5]: 6%
- Population Membrane Permeable-Phenotype (%) [5]: 0%
- Population Mitochondria Different-Phenotype (%) [5]: 26%
- Population Mitotic Cells (%) [5]: 58%
- Population Normal (%) [5]: 93%
- Population Pyknosed Nuclei (%) [5]: 7%
- Population Tubulin-Different-Phenotype (%) [5]: 21%
- Total Cell Count [5]: 491
- Population Apoptotic (%) [6]: 38%
- Population Fragmented Nuclei (%) [6]: 5%
- Population Hoechst High Intensity Objects (%) [6]: 4%
- Population Mitochondria Different-Phenotype (%) [6]: 40%
- Population Mitotic Cells (%) [6]: 61%
- Population Normal (%) [6]: 95%
- Population Pyknosed Nuclei (%) [6]: 10%
- Population Tubulin-Different-Phenotype (%) [6]: 17%
- Total Cell Count [6]: 440
- Population Apoptotic (%) [7]: 62%
- Population Fragmented Nuclei (%) [7]: 8%
- Population Healthy Nuclei (%) [7]: 79%
- Population Hoechst High Intensity Objects (%) [7]: 16%
- Population Membrane Permeable-Phenotype (%) [7]: 0%
- Population Mitochondria Different-Phenotype (%) [7]: 63%
- Population Mitotic Cells (%) [7]: 37%
- Population Normal (%) [7]: 83%
- Population Pyknosed Nuclei (%) [7]: 12%
- Population Tubulin-Different-Phenotype (%) [7]: 57%
- Total Cell Count [7]: 413
- Population Apoptotic (%) [8]: 69%
- Population Fragmented Nuclei (%) [8]: 9%
- Population Healthy Nuclei (%) [8]: 78%
- Population Hoechst High Intensity Objects (%) [8]: 9%
- Population Mitochondria Different-Phenotype (%) [8]: 75%
- Population Mitotic Cells (%) [8]: 30%
- Population Normal (%) [8]: 90%
- Population Pyknosed Nuclei (%) [8]: 11%
- Population Tubulin-Different-Phenotype (%) [8]: 50%
- Total Cell Count [8]: 321
- Population Apoptotic (%) [9]: 21%
- Population Fragmented Nuclei (%) [9]: 12%
- Population Healthy Nuclei (%) [9]: 80%
- Population Hoechst High Intensity Objects (%) [9]: 3%
- Population Membrane Permeable-Phenotype (%) [9]: 2%
- Population Mitochondria Different-Phenotype (%) [9]: 11%
- Population Mitotic Cells (%) [9]: 78%
- Population Normal (%) [9]: 96%
- Population Pyknosed Nuclei (%) [9]: 6%
- Population Tubulin-Different-Phenotype (%) [9]: 15%
- Total Cell Count [9]: 851
- Population Fragmented Nuclei (%) [10]: 10%
- Population Healthy Nuclei (%) [10]: 82%
- Population Hoechst High Intensity Objects (%) [10]: 2%
- Population Membrane Permeable-Phenotype (%) [10]: 0%
- Population Mitochondria Different-Phenotype (%) [10]: 24%
- Population Normal (%) [10]: 97%
- Population Tubulin-Different-Phenotype (%) [10]: 18%
- Total Cell Count [10]: 566
- Population Apoptotic (%) [11]: 57%
- Population Fragmented Nuclei (%) [11]: 9%
- Population Healthy Nuclei (%) [11]: 77%
- Population Hoechst High Intensity Objects (%) [11]: 9%
- Population Membrane Permeable-Phenotype (%) [11]: 1%
- Population Mitochondria Different-Phenotype (%) [11]: 40%
- Population Mitotic Cells (%) [11]: 42%
- Population Normal (%) [11]: 90%
- Population Pyknosed Nuclei (%) [11]: 12%
- Population Tubulin-Different-Phenotype (%) [11]: 35%
- Total Cell Count [11]: 583
- Population Apoptotic (%) [12]: 58%
- Population Fragmented Nuclei (%) [12]: 11%
- Population Healthy Nuclei (%) [12]: 73%
- Population Hoechst High Intensity Objects (%) [12]: 12%
- Population Membrane Permeable-Phenotype (%) [12]: 0%
- Population Mitochondria Different-Phenotype (%) [12]: 59%
- Population Mitotic Cells (%) [12]: 41%
- Population Normal (%) [12]: 87%
- Population Pyknosed Nuclei (%) [12]: 14%
- Population Tubulin-Different-Phenotype (%) [12]: 37%
- Total Cell Count [12]: 392
